# Shown are actives, neighbours in structure and some others; about 1.4% of the full set was active somewhere.
# CAL PDZ FP-1: CAL PDZ (human) peptide binding inhibition | inhibition, % at 24.9 µM | Q9HD26 | purified CAL PDZ, TMR-peptide fluorescence polarization, 1 h | 300,000 compounds, 0.92% hits;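 active means mean inhibition of at least 30% with at least half of replicates also reaching 30%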
# Arr AP2 block: blocks beta-arrestin peptide binding to AP2 adaptin; 340,000 compounds, 0.31% hits; FITC-arrestin peptide / GST-AP2 beads, flow cytometry; AP2 beta2 appendage carries R879A mutation; AID 504490; inhibition, % at 10 µM;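 active means inhibition above a set limit, near 3 SD of compounds lacking own fluorescence, cut at about 54% in these data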
#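 System: GST-AP2 R879A glutathione beads | Also added: FITC-arrestin peptide, 50 nM | Times: 12 min plus 1 h, RT | Signal: Bead flow cytometry, FITC channel | Buffer or medium: PBS with 0.05% Tween 20 and 0.1% BSA | Read-out basis: Percent drop in bead-associated FITC signal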
# DDE Tn7 FP inh: inhibitors of Tn7 peptide binding to human fibrin DD(E) | P02675 | FP displacement of FITC-Tn7 peptide from fibrin DD(E); 0% = median of compound wells per plate | inhibition, % at 8.3 µM | 370,000 compounds, 0.13% hits | AID 720508;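 active means inhibition above the mean of compounds falling within the control limits plus 3 SD of them, cut at about 14% in these data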
# Target sequence (P02675 whole entry, looked up): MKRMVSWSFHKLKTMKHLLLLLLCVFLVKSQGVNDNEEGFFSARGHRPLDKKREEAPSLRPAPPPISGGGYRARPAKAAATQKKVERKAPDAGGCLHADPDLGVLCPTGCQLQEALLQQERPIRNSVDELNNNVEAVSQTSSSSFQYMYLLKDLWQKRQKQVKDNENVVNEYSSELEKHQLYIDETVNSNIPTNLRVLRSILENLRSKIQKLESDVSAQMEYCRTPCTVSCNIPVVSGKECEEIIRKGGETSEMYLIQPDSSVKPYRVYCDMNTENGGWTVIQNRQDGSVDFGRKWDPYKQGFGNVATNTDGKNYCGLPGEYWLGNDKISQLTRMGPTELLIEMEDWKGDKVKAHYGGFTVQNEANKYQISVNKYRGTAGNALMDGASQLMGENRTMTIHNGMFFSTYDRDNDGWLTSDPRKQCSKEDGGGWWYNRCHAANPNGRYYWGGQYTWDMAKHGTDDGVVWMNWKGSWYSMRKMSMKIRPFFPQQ
#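 System: human fibrin DD(E); quantity: Fibrin-DD(E) at 2 µM final; also added: fluorescent Tn7 probe at 0.1 µM; compound dosing: single nominal test concentration of 8.3 µM per compound; schedule: 10 min preincubation, 3 h with tracer, room temperature; detection: fluorescence polarization of the labelled Tn7 tracer; repeats: one replicate per compound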
# CAL PDZ FP-2: human CAL PDZ-peptide interaction inhibition | Q9HD26 | purified CAL PDZ, TMR-peptide fluorescence polarization, 1 h | inhibition, % at 20 µM | 330,000 compounds, 0.02% hits | AID 504414;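 active means highest replicate inhibition of at least 40%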
#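 Test system: purified CerCALP PDZ construct; Compound dosing: one concentration, 20 µM compound; Also added: TMR-labelled reporter peptide T*-PRC34 bound in PDZ groove; Read-out: inhibition from polarization loss; Controls: unlabelled peptide and DMSO controls; Signal: FP readout, S and P plane fluorescence; Incubation: 1 h at RT.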
# Tn6 DDE FP: inhibitors of Tn6 peptide binding to human fibrin DD(E); inhibition, % at 8.3 µM; Fibrin DD(E) TRITC-Tn6 fluorescence polarization displacement; 370,000 compounds, 0.21% hits;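 active means inhibition above a per-campaign cutoff: mean of compounds within control limits plus 3 SD, cut at about 15% in these data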
# Arr AP2 CP1: human beta-arrestin and AP2 interaction inhibition, cherry pick; shares compounds with Arr AP2 block; GST-AP2 beads, FITC arrestin peptide binding, flow cytometry; GST-fused beta2-adaptin appendage, R879A mutant; inhibition, % at 10 µM; 1,300 compounds, 2% hits; AID 504908;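 active means inhibition above a set limit, roughly 3 SD of non-fluorescent compound noise, cut at about 38% in these data; inactive means inhibition at or below that limit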;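 further: loss of bead fluorescence from 50 nM FITC arrestin peptide bound to appendage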
# GST-FITC bead: disrupts GST binding to glutathione beads, arrestin-AP2 artifact; inhibition, % at 10 µM; 1,300 compounds, 2% hits; GST-fluorescein binding to GSH beads, fluorescence, counter-screen; AID 588338; shares compounds with Arr AP2 block;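 active means inhibition above 50%, about 3 SD of the inhibition seen with non-fluorescent compounds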;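 further: fluorescein maleimide labelled GST captured on 4 micron glutathione beads; higher means more loss of bead fluorescence from quenching or blocked binding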
# Numbers stand for hits; n = inactive; x = no result given.
SMILES,CAL PDZ FP-1,Arr AP2 block,DDE Tn7 FP inh,CAL PDZ FP-2,Tn6 DDE FP,Arr AP2 CP1,GST-FITC bead
O=C(CNS(=O)(=O)c1ccccc1)OCC(=O)c1c[nH]c2ccccc12,n,76,n,n,n,n,n
O=C(COC(=O)CNC(=O)c1ccc(F)cc1)NC1CCCc2ccccc21 (stereo not given),x,n,n,n,n,x,x
Cc1ccc(CNC(=O)C2CCCN(C(=O)Nc3ccc(F)cc3)C2)cc1 (stereo not given),x,n,n,n,n,x,x
Cc1cnc(C(=O)Nc2ccc(N3CCCCC3)cc2)cn1,x,n,n,n,n,x,x
COC(=O)[C@H]1C[C@]2(C(C=C(C)C)S(=O)(=O)c3ccccc3)c3ccccc3N[C@H]2N1 (stereo not given in full),x,x,n,x,n,x,x
O=C(CC12CC3CC(CC(C3)C1)C2)NC(Cc1ccccc1)C(=O)O (stereo not given),n,55,n,n,n,n,n
COc1cccc(CN2CC(C(=O)NCCCc3ccc(C)cc3)CCC2=O)c1 (stereo not given),100.0,n,n,n,n,n,n
CCn1c(=O)n(CC)c2cc(N3CCCC3)c(NC(=O)c3cccc(OC)c3)cc21,n,n,n,n,n,n,n
COc1ccccc1NC(=O)Nc1cnccn1,n,n,n,n,n,n,n
CCOC(=O)[C@]12CCCCC/C=C\1N(Cc1ccc(OC)cc1)C(=O)[C@H]2CC(=O)NCc1cccc2ccccc12,x,x,n,x,n,x,x
NNC(=O)c1cc(O)c(O)c(O)c1,x,n,n,n,n,n,n
CN(C)c1ncc(C2=C(Cl)C(=O)C(N3CCCC3)=C(Cl)C2=O)s1,n,88.2,n,n,n,77.1,n
CC(=O)N1CCCN(C(=O)C2CCN(c3ncnc4c3sc3cccc(F)c34)CC2)CC1,x,x,n,x,n,x,x
COc1ccc(C2C(=O)c3ccccc3C2=O)cc1OC,n,61,n,n,n,n,n
COc1ccc(C2=NCN(c3ccc(C)cc3)C(=S)N2)cc1,n,80.5,n,n,n,n,n
O=C(CSc1ccc2ccccc2c1)NCCCN1CCCC1=O,n,n,n,n,n,x,x
CCC(C)N(C(=O)c1ccc(CNC(=O)c2cccc(Br)c2)cc1)C(C)CC (stereo not given),x,x,n,x,n,x,x
COc1ccccc1C(O)P(=O)(OC1CCCCC1)OC1CCCCC1 (stereo not given),n,55,n,n,n,n,n
Fc1cccc(F)c1Cn1ccc2ccc(-c3ccc4ccn(Cc5c(F)cccc5F)c4c3)cc21,x,x,n,x,n,x,x
CSc1nc(C)cc(Oc2ccc(OCC(N)=O)nn2)n1,n,n,n,n,n,x,x
COC(=O)C1=C(C)N(Cc2ccc(C(F)(F)F)cc2)C(=NCc2ccc(C(F)(F)F)cc2)NC1c1ccc(F)cc1 (stereo not given),x,x,n,x,n,x,x
O=C(NC1=NCCS1)c1ccc(Cl)c(S(=O)(=O)N2CCOCC2)c1,n,57,n,n,n,n,n
CN(Cc1ccc(Cl)cc1)C(=O)c1cc(S(=O)(=O)N2CCOCC2)ccc1N1CCCC1,n,n,n,n,n,n,n
O=C(NCc1ccccc1Cl)c1cnccc1C(F)(F)F,n,55,n,n,n,n,n
COc1cc(C2C(C(C)=O)=C(O)C(=O)N2CCN(C)C)ccc1O (stereo not given),n,69,n,n,n,n,n
C(=N\n1cnnc1)/c1ccc(N2CCOCC2)s1,n,92,n,n,n,n,n
CC1(CSc2ccccc2)CC(=O)N1 (stereo not given),x,x,n,x,n,x,x
CCn1c(=O)n(CC)c2cc(N3CCCC3)c(NC(=O)c3c(F)cccc3F)cc21,n,n,n,n,n,n,n
CCn1c(=O)n(CC)c2cc(N3CCCC3)c(NC(=O)c3ccc(F)cc3)cc21,n,n,n,n,n,n,n

# Source: PubChem BioAssay (several laboratories)
